Values after ≈ are worked out from the molar mass of the structure shown.
Experiments:
[1] = tested on: Acinetobacter calcoaceticus; experiment: Antibacterial activity against Acinetobacter calcoaceticus Ac-54 assessed as growth inhibition at 128 to 0.002 mg/L incubated for 18 hrs at 37 degC by agar dilution method; type: functional; conditions: Ac-54, 18 h
In short: (§1)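 Agar dilution on Mueller Hinton agar per Japanese Society of Chemotherapy standard method; about 10⁴ cfu inoculated onto plates holding two-fold dilution series; incubation 37°C, 18 h; MIC read as growth endpoint.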

[2] = tested on: Escherichia coli; experiment: Antibacterial activity against Escherichia coli 177 assessed as growth inhibition at 128 to 0.002 mg/L incubated for 18 hrs at 37 degC by agar dilution method; type: functional; conditions: Escherichia coli, 177, 18 h; in short: as §1
[3] = tested on: Providencia rettgeri; experiment: Antibacterial activity against Providencia rettgeri W1008 assessed as growth inhibition at 128 to 0.002 mg/L incubated for 18 hrs at 37 degC by agar dilution method; type: functional; conditions: W1008, 18 h; in short: as §1
[4] = tested on: Enterobacter cloacae; experiment: Antibacterial activity against Enterobacter cloacae IFO13535 assessed as growth inhibition at 128 to 0.002 mg/L incubated for 18 hrs at 37 degC by agar dilution method; type: functional; conditions: IFO13535, 18 h; in short: as §1
[5] = Solubility of the compound in JP2 solution at pH 6.8 after 24 hrs at 25 degC by HPLC; type: physicochemical
In short: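 Excess solid shaken in JP2 (50 mM potassium dihydrogenphosphate, pH 6.8) at 25°C for 24 h to equilibrium, filtered 0.45 µm; filtrate concentration by reversed-phase UPLC, UV 290 nm; mean ± S.D., n=3.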

[6] = tested on: Escherichia coli; experiment: Antibacterial activity against Escherichia coli KC-14 assessed as growth inhibition at 128 to 0.002 mg/L incubated for 18 hrs at 37 degC by agar dilution method; type: functional; conditions: KC-14, 18 h; in short: as §1
[7] = tested on: Pseudomonas aeruginosa; experiment: Antibacterial activity against Pseudomonas aeruginosa IFO3445 assessed as growth inhibition at 128 to 0.002 mg/L incubated for 18 hrs at 37 degC by agar dilution method; type: functional; conditions: IFO3445, 18 h; in short: as §1
[8] = tested on: Pseudomonas aeruginosa; experiment: Antibacterial activity against Pseudomonas aeruginosa 15846 assessed as growth inhibition at 128 to 0.002 mg/L incubated for 18 hrs at 37 degC by agar dilution method; type: functional; conditions: Pseudomonas aeruginosa, 15846, 18 h; in short: as §1
[9] = tested on: Escherichia coli; experiment: Antibacterial activity against Escherichia coli NIHJ assessed as growth inhibition at 128 to 0.002 mg/L incubated for 18 hrs at 37 degC by agar dilution method; type: functional; in short: as §1
[10] = tested on: Klebsiella pneumoniae; experiment: Antibacterial activity against Klebsiella pneumoniae KC-1 assessed as growth inhibition at 128 to 0.002 mg/L incubated for 18 hrs at 37 degC by agar dilution method; type: functional; conditions: KC-1, 18 h; in short: as §1
[11] = tested on: Morganella morganii; experiment: Antibacterial activity against Morganella morganii W1026 assessed as growth inhibition at 128 to 0.002 mg/L incubated for 18 hrs at 37 degC by agar dilution method; type: functional; conditions: W1026, 18 h; in short: as §1
[12] = tested on: Proteus mirabilis; experiment: Antibacterial activity against Proteus mirabilis IFO3849 assessed as growth inhibition at 128 to 0.002 mg/L incubated for 18 hrs at 37 degC by agar dilution method; type: functional; conditions: IFO3849, 18 h; in short: as §1
[13] = tested on: Serratia marcescens; experiment: Antibacterial activity against Serratia marcescens T-55 assessed as growth inhibition at 128 to 0.002 mg/L incubated for 18 hrs at 37 degC by agar dilution method; type: functional; conditions: T-55, 18 h; in short: as §1
[14] = tested on: Klebsiella pneumoniae; experiment: Antibacterial activity against Klebsiella pneumoniae DT-S assessed as growth inhibition at 128 to 0.002 mg/L incubated for 18 hrs at 37 degC by agar dilution method; type: functional; in short: as §1
[15] = Oral drug absorption in Sprague-Dawley rat at 10 mg/kg, po after 24 hrs by HPLC; type: ADME, organism-based; conditions: in vivo
In short: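 Absorption rate computed as total urinary plus biliary excretion (% of dose, summed means) after oral dosing divided by total after iv dosing; excretion measured in fasted male Sprague-Dawley rats by HPLC over 24 h, bile glucuronides alkaline-hydrolysed.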

[16] = Drug excretion in Sprague-Dawley rat at 10 mg/kg, po after 24 hrs by HPLC; type: ADME, organism-based; conditions: in vivo, read-out: Drug excretion
In short: (§2)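 Six-week male Sprague-Dawley rats, fasted overnight; oral dose suspended in 0.5% methylcellulose, iv dose dissolved in 0.04 N NaOH. Urine from intact rats in metabolic cages, bile from bile duct-cannulated rats, 0–24 h. Bile alkaline-hydrolysed (1 N NaOH, 37°C, 1 h) to convert glucuronides; HPLC with UV 290 nm and internal standard; % of dose; mean ± S.D., three rats.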

[17] = tested on: Proteus vulgaris; experiment: Antibacterial activity against Proteus vulgaris IFO3167 assessed as growth inhibition at 128 to 0.002 mg/L incubated for 18 hrs at 37 degC by agar dilution method; type: functional; conditions: IFO3167, 18 h; in short: as §1
[18] = tested on: Serratia marcescens; experiment: Antibacterial activity against Serratia marcescens IFO3736 assessed as growth inhibition at 128 to 0.002 mg/L incubated for 18 hrs at 37 degC by agar dilution method; type: functional; conditions: IFO3736, 18 h; in short: as §1
[19] = tested on: Pseudomonas aeruginosa; experiment: Antibacterial activity against Pseudomonas aeruginosa E-2 assessed as growth inhibition at 128 to 0.002 mg/L incubated for 18 hrs at 37 degC by agar dilution method; type: functional; conditions: E-2, 18 h; in short: as §1
[20] = tested on: Salmonella typhimurium; experiment: Antibacterial activity against Salmonella typhimurium IFO13245 assessed as growth inhibition at 128 to 0.002 mg/L incubated for 18 hrs at 37 degC by agar dilution method; type: functional, Salmonella enterica subsp. enterica serovar Typhimurium; conditions: Salmonella enterica, IFO13245, 18 h; in short: as §1
[21] = target: DNA gyrase (Escherichia coli, UniProt P0AES4+P0AES6); experiment: Inhibition of Escherichia coli DNA gyrase preincubated for 5 mins at 37 degC before addition of relaxed pBR322 as substrate by supercoiling assay; type: protein-complex assay
[22] = Passive permeability of the compound after 5 hrs at 25 degC by PAMPA assay; type: physicochemical; conditions: read-out: Peff
In short: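 PAMPA: 10 µM compound in PBS with 5% MeOH in donor, PBS acceptor; 25°C, 5 h; both sides quantified by HPLC; Peff derived from donor/acceptor concentrations, volumes, 0.3 cm² filter area and 18,000 s; mean ± S.D., n=3.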

[23] = Drug excretion in Sprague-Dawley rat urine at 10 mg/kg, po after 24 hrs by HPLC; type: ADME, organism-based; conditions: read-out: Drug excretion; in short: as §2
[24] = tested on: Citrobacter freundii; experiment: Antibacterial activity against Citrobacter freundii IFO1268 assessed as growth inhibition at 128 to 0.002 mg/L incubated for 18 hrs at 37 degC by agar dilution method; type: functional; conditions: IFO1268, 18 h; in short: as §1
[25] = Drug excretion in Sprague-Dawley rat bile assessed as unmetabolized form at 10 mg/kg, po after 24 hrs by HPLC; type: ADME, organism-based; conditions: read-out: Drug excretion; in short: as §2
[26] = Drug excretion in Sprague-Dawley rat bile assessed as unmetabolized form at 5 mg/kg, iv after 24 hrs by HPLC; type: ADME, organism-based; conditions: read-out: Drug excretion; in short: as §2
[27] = Drug excretion in Sprague-Dawley rat assessed as unmetabolized form at 5 mg/kg, iv after 24 hrs by HPLC; type: ADME, organism-based; conditions: in vivo, read-out: Drug excretion; in short: as §2
[28] = Drug excretion in Sprague-Dawley rat urine at 5 mg/kg, iv after 24 hrs by HPLC; type: ADME, organism-based; conditions: read-out: Drug excretion; in short: as §2

MIC [1] [µg/mL]	MIC [2] [µg/mL]	MIC [3] [µg/mL]	MIC [4] [µg/mL]	solubility at 24 h [5] [µg/mL]	MIC [6] [µg/mL]	MIC [7] [µg/mL]	MIC [8] [µg/mL]	MIC [9] [µg/mL]	MIC [10] [µg/mL]	MIC [11] [µg/mL]	MIC [12] [µg/mL]	MIC [13] [µg/mL]	MIC [14] [µg/mL]	Fa at 24 h [15] [%]	dose excreted at 24 h [16] [%]	MIC [17] [µg/mL]	MIC [18] [µg/mL]	MIC [20] [µg/mL]	MIC [24] [µg/mL]	Structure (SMILES)	also measured
0.17 (≈ 0.368 µM)	0.01 (≈ 0.0217 µM)	0.17 (≈ 0.368 µM)	0.17 (≈ 0.368 µM)	41 (≈ 88.9 µM)	0.01 (≈ 0.0217 µM)	0.17 (≈ 0.368 µM)	0.17 (≈ 0.368 µM)	0.01 (≈ 0.0217 µM)	0.17 (≈ 0.368 µM)	0.17 (≈ 0.368 µM)	0.17 (≈ 0.368 µM)	0.17 (≈ 0.368 µM)	0.17 (≈ 0.368 µM)	> 90	92	0.17 (≈ 0.368 µM)	0.17 (≈ 0.368 µM)	0.17 (≈ 0.368 µM)	0.17 (≈ 0.368 µM)	Cc1c(N2CC(NC(C)C)C2)c(F)cc2c(=O)c(C(=O)O)cn(-c3nc(N)c(F)cc3F)c12	MIC [19]: 0.17 µg/mL (≈ 0.368 µM); IC50 [21]: 433 nM; Papp at 5 h [22]: 1.2 ×10⁻⁶ cm/s; dose excreted at 24 h [23]: 24%; dose excreted at 24 h [25]: 68%
0.12 (≈ 0.268 µM)	0.006 (≈ 0.0134 µM)	0.12 (≈ 0.268 µM)	0.12 (≈ 0.268 µM)	45 (≈ 101 µM)	0.006 (≈ 0.0134 µM)	0.12 (≈ 0.268 µM)	0.12 (≈ 0.268 µM)	0.006 (≈ 0.0134 µM)	0.12 (≈ 0.268 µM)	0.12 (≈ 0.268 µM)	0.12 (≈ 0.268 µM)	0.12 (≈ 0.268 µM)	0.12 (≈ 0.268 µM)	76	69	0.12 (≈ 0.268 µM)	0.12 (≈ 0.268 µM)	0.12 (≈ 0.268 µM)	0.12 (≈ 0.268 µM)	CCNC1CN(c2c(F)cc3c(=O)c(C(=O)O)cn(-c4nc(N)c(F)cc4F)c3c2C)C1	dose excreted at 24 h [26]: 51%; dose excreted at 24 h [27]: 91%; MIC [19]: 0.12 µg/mL (≈ 0.268 µM); IC50 [21]: 174 nM; Papp at 5 h [22]: 0.29 ×10⁻⁶ cm/s; dose excreted at 24 h [23]: 20%; dose excreted at 24 h [28]: 41%; dose excreted at 24 h [25]: 49%
0.077 (≈ 0.178 µM)	0.006 (≈ 0.0138 µM)	0.077 (≈ 0.178 µM)	0.077 (≈ 0.178 µM)	3.1 (≈ 7.15 µM)	0.006 (≈ 0.0138 µM)	0.077 (≈ 0.178 µM)	0.077 (≈ 0.178 µM)	0.006 (≈ 0.0138 µM)	0.077 (≈ 0.178 µM)	0.077 (≈ 0.178 µM)	0.077 (≈ 0.178 µM)	0.077 (≈ 0.178 µM)	0.077 (≈ 0.178 µM)	31	28	0.077 (≈ 0.178 µM)	0.077 (≈ 0.178 µM)	0.077 (≈ 0.178 µM)	0.077 (≈ 0.178 µM)	CNC1CN(c2c(F)cc3c(=O)c(C(=O)O)cn(-c4nc(N)c(F)cc4F)c3c2C)C1	dose excreted at 24 h [26]: 41%; dose excreted at 24 h [27]: 90%; MIC [19]: 0.077 µg/mL (≈ 0.178 µM); IC50 [21]: 554 nM; Papp at 5 h [22]: 0.19 ×10⁻⁶ cm/s; dose excreted at 24 h [23]: 13%; dose excreted at 24 h [28]: 49%; dose excreted at 24 h [25]: 16%

Structure (SMILES)	MIC [1] [µg/mL]	MIC [2] [µg/mL]	MIC [3] [µg/mL]	MIC [4] [µg/mL]	solubility at 24 h [5] [µg/mL]	MIC [6] [µg/mL]	MIC [7] [µg/mL]	MIC [8] [µg/mL]	MIC [9] [µg/mL]	MIC [10] [µg/mL]	MIC [11] [µg/mL]	MIC [12] [µg/mL]	MIC [13] [µg/mL]	MIC [14] [µg/mL]	Fa at 24 h [15] [%]	dose excreted at 24 h [16] [%]	MIC [17] [µg/mL]	MIC [18] [µg/mL]	MIC [20] [µg/mL]	MIC [24] [µg/mL]	also measured
C[C@H]1COc2c(N3CCN(C)CC3)c(F)cc3c(=O)c(C(=O)O)cn1c23.C[C@H]1COc2c(N3CCN(C)CC3)c(F)cc3c(=O)c(C(=O)O)cn1c23.O [LEVOFLOXACIN]	0.12	0.019	0.12	0.12		0.019			0.019	0.12	0.12	0.12	0.12	0.12			0.12	0.12	0.12	0.12	

From ChEMBL document CHEMBL3632612, “Discovery of WQ-3810: Design, synthesis, and evaluation of 7-(3-alkylaminoazetidin-1-yl)fluoro-quinolones as orally active antibacterial agents” (Eur J Med Chem, 2015)
